Laboratory results published in ChEMBL document CHEMBL1141604, “Benzenesulfonamide indole inhibitors of cytosolic phospholipase A2alpha: optimization of in vitro potency and rat pharmacokinetics for oral efficacy” (Bioorg Med Chem, 2008).

Experiments:
[1] = Inhibition of human cPLA2-alpha assessed as cleavage of 7-hydroxycoumarinyl-gamma-linolenate
Summary of the method: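 Substrate 90 µM GLU with 120 µM DTPC. Compounds in DMSO tested in duplicate. Fluorescence (ex 355/em 460 nm) read every 4 min for 84 min; inhibition from slope. IC50 averaged from at least two independent runs.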

[2] = Inhibition of cPLA2-alpha in Sprague-Dawley rat whole blood assay in presence of A23187; type: tissue-based
Summary of the method: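 Heparinized blood from male Sprague-Dawley rats, taken by cardiac puncture. Preincubated 15 min at 37 °C with compound in DMSO, then stimulated 10 min at 37 °C with 5 µM A23187 (final). Stopped with 20 mM EDTA; plasma precipitated with cold methanol at −80 °C. TXB2 measured by immunoassay; IC50 values averaged from at least two independent runs.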

[3] = Clearance in Sprague-Dawley rat at 2 mg/kg, iv; type: ADME, organism-based; set-up: dose 2 mg/kg, route intravenous; details: in vivo
Summary of the method: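 Male Sprague-Dawley rats, 200–300 g, n = 3, given a single 2 mg/kg tail-vein bolus in 50% PEG-400/50% DMSO. Blood drawn via jugular cannula over 24 h and plasma acidified with HCl. Plasma levels measured by LC/MS/MS after acetonitrile precipitation with internal standard; quantitation limit 5 ng/mL. Clearance from non-compartmental analysis.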

[4] = Oral bioavailability in Sprague-Dawley rat at 25 mg/kg administered through MC/TW formulation; type: ADME, organism-based; details: in vivo
Summary of the method: (§1)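 Overnight-fasted male Sprague-Dawley rats (n = 3) gavaged in MC/TW or Phosal vehicle; compound at 37.5 mg/mL, diluted with water, dosed at 4 mL/kg. Jugular blood taken over 24 h; plasma analysed by LC/MS/MS. F calculated as the dose-normalized oral/iv AUC ratio, iv reference 2 mg/kg.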

Ovis aries [5] = test: Effect on Ascaris suum-induced early phase-bronchoconstriction in naturally sensitized sheep model assessed as increase in specific lung resistance at 3 mg/kg, po bid for 2 days; type: functional
Summary of the method: (§2)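 Naturally sensitized sheep challenged via the airways with Ascaris suum antigen. Pulmonary resistance recorded breath by breath using the esophageal balloon technique. Oral doses given in Phosal stock diluted with water, 0.25 mL/kg. Dosing BID before challenge and on challenge day, 2 h before and 8 h after. Early and late responses expressed as mean maximum % increase in specific lung resistance, compared with each sheep's historical control.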

Ovis aries [6] = test: Effect on Ascaris suum-induced early phase-bronchoconstriction in naturally sensitized sheep model assessed as increase in specific lung resistance at 1 mg/kg, po bid for 5 days; type: functional; summary of the method: as §2
Ovis aries [7] = test: Effect on Ascaris suum-induced late phase-bronchoconstriction in naturally sensitized sheep model assessed as increase in specific lung resistance at 10 mg/kg, iv bid for 1 day; type: functional
Ovis aries [8] = test: Effect on Ascaris suum-induced late phase-bronchoconstriction in naturally sensitized sheep model assessed as increase in specific lung resistance at 3 mg/kg, po bid for 2 days; type: functional; summary of the method: as §2
Ovis aries [9] = test: Effect on Ascaris suum-induced late phase-bronchoconstriction in naturally sensitized sheep model assessed as increase in specific lung resistance at 1 mg/kg, po bid for 5 days; type: functional; summary of the method: as §2
[10] = Oral bioavailability in Sprague-Dawley rat at 25 mg/kg administered through Phosal formulation; type: ADME, organism-based; details: in vivo; summary of the method: as §1
[11] = Clearance in Beagle dog at 2 mg/kg, iv; type: ADME, organism-based, Canis lupus familiaris; set-up: dose 2 mg/kg, route intravenous; details: in vivo
Summary of the method: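 Male Beagle dogs, 8.5–13.0 kg, n = 3, fasted overnight, given 2 mg/kg iv in 20% DMSO/80% PEG-200. Saphenous blood sampled over 24 h and plasma acidified to about pH 4. Analysed by LC/MS/MS with internal standard. Clearance by non-compartmental methods.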

[12] = Oral bioavailability in Beagle dog at 5 mg/kg administered through MC/TW formulation; type: ADME, organism-based, Canis lupus familiaris; details: in vivo
Summary of the method: (§3)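 Fasted male Beagle dogs (n = 3) dosed orally in MC/TW or Phosal formulation, volume 4 or 6 mL/kg. Saphenous plasma collected over 24 h and measured by LC/MS/MS. F calculated as the dose-normalized oral/iv AUC ratio against 2 mg/kg iv.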

[13] = Oral bioavailability in Beagle dog at 5 mg/kg administered through Phosal formulation; type: ADME, organism-based, Canis lupus familiaris; details: in vivo; summary of the method: as §3
[14] = Binding affinity at human cPLA2-alpha by isothermal calorimetry
Summary of the method: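 ITC at 30 °C. Purified human cPLA2α dialyzed into 50 mM Hepes pH 7.4, 0.3 mM EDTA, 1 mM CaCl2, 300 mM KCl. Cell held 2.5 µM protein with 1% DMSO and 940 µM Triton X-100. Syringe held 78.5 µM compound in matching buffer; twenty 10 µL injections. Buffer-only titration subtracted as background; single-site fit gave Kd and stoichiometry.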

[15] = molecular target: T1, Prostaglandin G/H synthase 2 (Homo sapiens) (UniProt P35354); test: Inhibition of COX2 at 100 uM
T1 sequence (whole entry): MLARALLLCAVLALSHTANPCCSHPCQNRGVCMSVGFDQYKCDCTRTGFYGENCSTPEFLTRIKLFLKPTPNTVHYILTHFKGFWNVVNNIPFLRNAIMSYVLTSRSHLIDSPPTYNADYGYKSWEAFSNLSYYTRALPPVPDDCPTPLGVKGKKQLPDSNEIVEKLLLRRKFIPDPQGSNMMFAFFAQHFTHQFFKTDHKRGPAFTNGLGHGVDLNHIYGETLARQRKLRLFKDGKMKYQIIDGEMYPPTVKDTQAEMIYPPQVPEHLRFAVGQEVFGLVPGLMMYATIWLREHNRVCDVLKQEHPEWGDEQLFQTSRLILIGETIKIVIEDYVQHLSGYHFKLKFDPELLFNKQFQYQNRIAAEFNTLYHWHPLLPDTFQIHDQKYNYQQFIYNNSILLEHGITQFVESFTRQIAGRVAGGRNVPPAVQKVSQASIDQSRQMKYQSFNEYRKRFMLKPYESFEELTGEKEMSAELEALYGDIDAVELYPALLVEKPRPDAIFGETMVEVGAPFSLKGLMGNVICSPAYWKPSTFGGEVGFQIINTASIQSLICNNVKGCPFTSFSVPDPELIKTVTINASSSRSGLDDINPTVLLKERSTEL

[16] = molecular target: Prostaglandin G/H synthase 1 (Homo sapiens) (UniProt P23219); test: Inhibition of COX1 at 100 uM
Chain of Prostaglandin G/H synthase 1 (Homo sapiens) (P23219 whole entry): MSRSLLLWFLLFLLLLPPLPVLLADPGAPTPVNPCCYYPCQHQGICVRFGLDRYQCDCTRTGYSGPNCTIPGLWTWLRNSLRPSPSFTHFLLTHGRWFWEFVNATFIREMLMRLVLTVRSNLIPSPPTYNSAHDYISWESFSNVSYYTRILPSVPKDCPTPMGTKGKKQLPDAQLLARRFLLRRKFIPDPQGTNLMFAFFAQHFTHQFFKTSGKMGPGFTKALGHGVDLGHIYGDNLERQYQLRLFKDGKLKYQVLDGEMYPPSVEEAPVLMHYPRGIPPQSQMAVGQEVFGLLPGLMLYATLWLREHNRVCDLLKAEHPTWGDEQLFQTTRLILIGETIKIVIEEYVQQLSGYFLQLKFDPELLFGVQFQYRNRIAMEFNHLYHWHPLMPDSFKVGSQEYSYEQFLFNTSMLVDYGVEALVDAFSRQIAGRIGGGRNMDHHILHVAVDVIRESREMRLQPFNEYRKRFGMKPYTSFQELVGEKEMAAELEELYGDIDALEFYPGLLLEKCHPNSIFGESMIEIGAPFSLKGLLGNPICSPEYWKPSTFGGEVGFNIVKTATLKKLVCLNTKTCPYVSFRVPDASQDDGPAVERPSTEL

[17] = Selectivity for human cPLA2-alpha over COX1
[18] = Selectivity for human cPLA2-alpha over COX2
Blood [19] = test: Inhibition of TXB2 production in human whole blood assay; type: functional, tissue-based
Summary of the method: (§4)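 Heparinized blood from healthy male volunteers (3 donors). Aliquots preincubated 15 min at 37 °C with compound in DMSO, then stimulated 15 min with 30 µM A23187 (final). Reaction stopped with 20 mM EDTA; plasma proteins precipitated with cold methanol. TXB2, LTB4, PGE2 and PGF2α measured by immunoassay kit; IC50 derived.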

Blood [20] = test: Inhibition of LTB4 production in human whole blood assay; type: functional, tissue-based; summary of the method: as §4
Blood [21] = test: Inhibition of PGE2 production in human whole blood assay; type: functional, tissue-based; summary of the method: as §4
Blood [22] = test: Inhibition of PGF2-alpha production in human whole blood assay; type: functional, tissue-based; summary of the method: as §4
Rattus norvegicus [23] = test: Antiinflammatory activity against carrageenan-induced paw edema in Sprague-Dawley rat assessed as decrease in paw volume at 25 mg/kg, po administered through Phosal formulation; type: functional; set-up: scale not given: the % may be the effect or the level left
Summary of the method: (§5)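 Male Sprague-Dawley rats, 190–250 g, n = 10 per group, housed 1 week beforehand. Left hind paw volume measured by plethysmometer before oral dosing in Phosal or MC/TW (0.5% methylcellulose, 2% Tween 80) vehicle. Two hours after dosing, 60 µL of 1% carrageenan in saline injected subplantar. Paw volume remeasured 3 h later; percent inhibition of swelling calculated versus vehicle.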

Rattus norvegicus [24] = test: Antiinflammatory activity against carrageenan-induced paw edema in Sprague-Dawley rat decrease in paw volume at 25 mg/kg, po administered through MC/TW formulation; type: functional; set-up: scale not given: the % may be the effect or the level left; summary of the method: as §5
Rattus norvegicus [25] = test: Antiinflammatory activity against carrageenan-induced paw edema in Sprague-Dawley rat decrease in paw volume at 10 mg/kg, po administered through MC/TW formulation; type: functional; set-up: scale not given: the % may be the effect or the level left; summary of the method: as §5
Rattus norvegicus [26] = test: Antiinflammatory activity against carrageenan-induced paw edema in Sprague-Dawley rat administered through MC/TW formulation; type: functional; summary of the method: as §5
Ovis aries [27] = test: Effect on Ascaris suum-induced early phase-bronchoconstriction in naturally sensitized sheep model assessed as increase in specific lung resistance at 10 mg/kg, iv bid for 1 day; type: functional

IC50 [1]: 0.065 µM
IC50 [2]: 0.1 µM
clearance [3]: 0.84 L/h/kg
bioavailability [4]: 13%
bioavailability [10]: 5%
clearance [11]: 0.084 L/h/kg
bioavailability [12]: 16%
bioavailability [13]: 13%
Kd [14]: 0.08 µM
inhibition [15]: 9.9%
inhibition [16]: 45%
Selectivity ratio [17]: > 1000
Selectivity ratio [18]: > 1000
IC50 (Blood [19]): 0.12 µM
IC50 (Blood [20]): 0.082 µM
IC50 (Blood [21]): 0.06 µM
IC50 (Blood [22]): 0.11 µM
Compound: O=C(O)c1ccc(CCCc2c(CCNS(=O)(=O)c3c(F)cccc3C(F)(F)F)n(C(c3ccccc3)c3ccccc3)c3ccc(Cl)cc23)cc1
Activity (Ovis aries [5]): 379%
Activity (Ovis aries [6]): 431%
Activity (Ovis aries [7]): 29%
Activity (Ovis aries [8]): 29%
Activity (Ovis aries [9]): 68%
Activity (Rattus norvegicus [23]): 16%
Activity (Rattus norvegicus [24]): 44%
Activity (Rattus norvegicus [25]): 34%
ED50 (Rattus norvegicus [26]): < 10 mg/kg
Activity (Ovis aries [27]): 346%
